Experimental data: ChEMBL document CHEMBL1142300, “4-Aminopyrimidine tetrahydronaphthols: a series of novel vanilloid receptor-1 antagonists with improved solubility properties” (Bioorg Med Chem Lett, 2008)
In brackets after ≈: the same amount, converted by molar mass.

Legend:
[1] = Clearance in iv dosed rat; format: ADME, organism-based; conditions: in vivo
[2] = biological target: Transient receptor potential cation channel subfamily V member 1 (Homo sapiens, UniProt Q8NER1); assay: Antagonist activity at human TRPV1 expressed in CHO cells assessed as inhibition of capsaicin-induced calcium mobilization; format: functional, cell-based
Sequence of Transient receptor potential cation channel subfamily V member 1 (Homo sapiens, UniProt Q8NER1) (Q8NER1 whole entry): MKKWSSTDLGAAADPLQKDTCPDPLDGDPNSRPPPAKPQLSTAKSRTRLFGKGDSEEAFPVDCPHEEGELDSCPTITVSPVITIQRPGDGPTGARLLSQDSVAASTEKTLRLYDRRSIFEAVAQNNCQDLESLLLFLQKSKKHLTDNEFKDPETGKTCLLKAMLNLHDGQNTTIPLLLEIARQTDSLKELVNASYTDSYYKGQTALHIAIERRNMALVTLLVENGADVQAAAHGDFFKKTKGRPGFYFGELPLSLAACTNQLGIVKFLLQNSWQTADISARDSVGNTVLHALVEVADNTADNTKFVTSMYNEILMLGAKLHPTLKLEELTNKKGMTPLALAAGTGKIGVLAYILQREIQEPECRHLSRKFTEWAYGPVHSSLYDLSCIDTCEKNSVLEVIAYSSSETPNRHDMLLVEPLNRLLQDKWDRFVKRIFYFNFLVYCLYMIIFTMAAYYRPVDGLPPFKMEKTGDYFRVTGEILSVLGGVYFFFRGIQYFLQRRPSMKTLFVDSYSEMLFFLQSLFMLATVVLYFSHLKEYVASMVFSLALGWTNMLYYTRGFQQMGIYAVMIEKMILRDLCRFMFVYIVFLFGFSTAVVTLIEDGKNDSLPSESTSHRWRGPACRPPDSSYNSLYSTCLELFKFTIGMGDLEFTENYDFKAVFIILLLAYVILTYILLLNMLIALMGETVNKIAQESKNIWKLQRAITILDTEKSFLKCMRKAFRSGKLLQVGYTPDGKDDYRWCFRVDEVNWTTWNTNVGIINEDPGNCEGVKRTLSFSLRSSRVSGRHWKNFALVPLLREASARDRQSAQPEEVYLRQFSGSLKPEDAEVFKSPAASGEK
How it was run: (§1)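 Inhibition of capsaicin-evoked 45Ca2+ uptake into CHO cells stably expressing human or rat TRPV1; IC50 taken as mean of at least three measurements ± SEM. Compounds were also run separately for agonist activity.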

[3] = (§2) Half life in iv dosed rat; format: ADME, organism-based; conditions: in vivo
[4] = Solubility in aqueous 0.01 N HCL; format: physicochemical
How it was run: (§3)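 Thermodynamic solubility determined on a high-throughput automated platform in three aqueous media: 0.01 N HCl, phosphate-buffered saline pH 7.4, and simulated intestinal fluid pH 6.8.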

[5] = Solubility in simulated intestinal fluid at pH 6.8; format: physicochemical; how it was run: as §3
[6] = biological target: Transient receptor potential cation channel subfamily V member 1 (Rattus norvegicus, UniProt O35433); assay: Antagonist activity at rat TRPV1 expressed in CHO cells assessed as inhibition of capsaicin-induced calcium mobilization; format: functional, cell-based; how it was run: as §1
Sequence of Transient receptor potential cation channel subfamily V member 1 (Rattus norvegicus, UniProt O35433) (O35433 whole entry): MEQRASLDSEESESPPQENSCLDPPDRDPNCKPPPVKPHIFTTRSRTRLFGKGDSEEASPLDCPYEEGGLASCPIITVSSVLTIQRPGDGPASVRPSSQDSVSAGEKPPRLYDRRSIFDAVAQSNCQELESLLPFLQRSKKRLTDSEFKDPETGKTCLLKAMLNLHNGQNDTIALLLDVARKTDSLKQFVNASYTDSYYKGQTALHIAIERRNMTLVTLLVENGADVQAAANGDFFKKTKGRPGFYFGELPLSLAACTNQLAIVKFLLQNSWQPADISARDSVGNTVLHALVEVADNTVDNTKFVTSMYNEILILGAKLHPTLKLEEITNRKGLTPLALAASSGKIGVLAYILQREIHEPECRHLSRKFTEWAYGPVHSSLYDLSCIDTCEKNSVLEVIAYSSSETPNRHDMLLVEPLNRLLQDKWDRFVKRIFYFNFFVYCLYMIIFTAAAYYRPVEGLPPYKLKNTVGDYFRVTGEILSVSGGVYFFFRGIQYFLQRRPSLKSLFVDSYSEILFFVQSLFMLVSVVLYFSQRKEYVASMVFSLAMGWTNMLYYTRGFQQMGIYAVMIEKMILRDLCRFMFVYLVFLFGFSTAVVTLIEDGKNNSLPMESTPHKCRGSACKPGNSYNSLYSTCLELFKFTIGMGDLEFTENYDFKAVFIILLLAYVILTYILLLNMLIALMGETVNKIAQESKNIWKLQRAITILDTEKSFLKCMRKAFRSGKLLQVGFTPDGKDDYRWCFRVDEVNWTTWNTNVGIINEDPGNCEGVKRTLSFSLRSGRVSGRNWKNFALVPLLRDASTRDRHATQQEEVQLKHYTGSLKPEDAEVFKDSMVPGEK

[7] = Bioavailability in rat at 5 mg/kg, po; format: ADME, organism-based; conditions: in vivo
[8] = Solubility in phosphate buffered saline at pH 7.4; format: physicochemical; how it was run: as §3
[9] = AUC in rat at 5 mg/kg, po; format: ADME, organism-based; parameters: dose 5 mg/kg, route oral; conditions: plasma
[10] = AUC in rat at 3 mg/kg, po; format: ADME, organism-based; parameters: dose 3 mg/kg, route oral; conditions: plasma
Rattus norvegicus = assay: as §2; format: ADME, organism-based; conditions: in vivo
[11] = aqueous 0.01 N HCl, read-out: Solubility
[12] = simulated intestinal fluid, read-out: Solubility

Compound | IC50 [2] [nM] | IC50 [6] [nM] | Solubility ([8]; buffer) [µg/mL] | Solubility ([4]; buffer) [µg/mL] | further results
OC1CCc2cccc(Nc3cc(-c4ccc(C(F)(F)F)cc4)ncn3)c2C1 (single isomer, unassigned; (-)) | 0.62 | 5.5 | 9.1 (≈ 23.6 µM) | – | clearance [1]: 96.7 mL/min/kg; half-life [3]: 0.9 h; Solubility [4, 11]: 160 µg/mL (≈ 415 µM); Solubility [5, 12]: 85 µg/mL (≈ 221 µM)
CSc1cccc(NC(=O)Nc2cccc3ccc(O)cc23)c1 | 13 | 35 | – | – | –
OC1CCc2cccc(Nc3cc(-c4ccc(C(F)(F)F)cc4)ncn3)c2C1 (stereo in doubt; 4) | 0.65 | 3.1 | 23 (≈ 59.7 µM) | 190 (≈ 493 µM) | –
OC1CCc2c(Cl)ccc(Nc3cc(-c4ccc(C(F)(F)F)cc4)ncn3)c2C1 (centres undefined) | – | – | – | – | bioavailability [7]: 34%; AUC [9]: 3400 ng·h/mL
CC(=O)Nc1nc2c(Oc3cc(-c4ccc(C(F)(F)F)cc4)ncn3)cccc2s1 [AMG-517] | – | – | < 0.1 | < 0.1 | AUC [10]: 5300 ng·h/mL; Solubility ([5]; simulated gi fluid): 0.66 µg/mL (≈ 1.53 µM)

The remaining compounds from weak to strong by IC50 [2], led by results:

IC50 [2] [nM] | IC50 [6] [nM] | Solubility ([8]; buffer) [µg/mL] | Solubility ([4]; buffer) [µg/mL] | Compound | further results
2.1 | 9.6 | – | – | OC1CCc2c(Br)ccc(Nc3cc(-c4ccc(C(F)(F)F)cc4)ncn3)c2C1 (centres undefined) | clearance [1]: 6.5 mL/min/kg; half-life [3]: 5.5 h; Solubility [4, 11]: 7.2 µg/mL (≈ 15.5 µM); Solubility [5, 12]: 73 µg/mL (≈ 157 µM); bioavailability [7]: 60%; Solubility ([8]; phosphate buffered saline, read-out: Solubility): 7.7 µg/mL (≈ 16.6 µM); AUC [9]: 7600 ng·h/mL
0.58 | 5.7 | 5.6 (≈ 14.5 µM) | 180 (≈ 467 µM) | OC1CCc2cccc(Nc3cc(-c4ccc(C(F)(F)F)cc4)ncn3)c2C1 (single isomer, unassigned; (+)) | t1/2 (Rattus norvegicus): 1.2 h; Solubility ([5]; simulated gi fluid): 60 µg/mL (≈ 156 µM)
